Results as given in ChEMBL document CHEMBL4316585, “On the role of synthesized hydroxylated chalcones as dual functional amyloid-β aggregation and ferroptosis inhibitors for potential treatment of Alzheimer's disease” (Eur J Med Chem, 2019).
Activity calls are given as the source filed them. The rule behind the calls is not given here.

Columns and labels:
[1] = molecular target: Amyloid-beta precursor protein (Homo sapiens) (UniProt P05067); test: Inhibition of HFIP-pretreated amyloid beta (1 to 42 residues) (unknown origin) self aggregation at 25 uM after 7 days by ThT-based fluorometric method relative to control
Outline: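 Aβ1-42 (25 μM) incubated with or without inhibitor (25 μM, 1:1) in 10 mM phosphate buffer pH 7.4 with 100 mM NaCl at 37 °C for 7 days. Inhibitor-only blanks included. Samples diluted in 50 mM glycine-NaOH pH 8.0 containing 5 μM ThT, fluorescence read at ex 440/em 485 nm. % inhibition = (1−IFi/IFc)×100 after background subtraction, triplicate.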

SH-SY5Y [2] = test: Neuroprotective activity against amyloid beta (1 to 42)-induced neurodegeneration in human SH-SY5Y cells assessed as cell viability at 10 uM preincubated for 4 hrs followed by amyloid beta (1 to 42) addition and measured after 48 hrs by MTS assay (reference value: 60.4%); assay type: functional; settings: for viability at 10 µM: read-out: Activity
SH-SY5Y [3] = test: (§1) Neurotoxicity against human SH-SY5Y cells assessed as cell viability at 10 to 40 uM after 24 hrs […] relative to control; assay type: toxicity, cell-based; settings: sh-sy5y, 24 h, 40 µM
[4] = as §1; assay type: toxicity, cell-based; settings: SH-SY5Y cells, read-out: Activity
SH-SY5Y [5] = test: Neuroprotective activity against amyloid beta (1 to 42)-induced neurodegeneration in human SH-SY5Y cells assessed as cell viability at 1 uM preincubated for 4 hrs followed by amyloid beta (1 to 42) addition and measured after 48 hrs by MTS assay (reference value: 55.1%); assay type: functional; settings: read-out: Activity
SH-SY5Y [6] = test: Neuroprotective activity against amyloid beta (1 to 42)-induced neurodegeneration in human SH-SY5Y cells assessed as cell viability at 0.5 uM preincubated for 4 hrs followed by amyloid beta (1 to 42) addition and measured after 48 hrs by MTS assay (reference value: 55.1%); assay type: functional; settings: read-out: Activity
SH-SY5Y [7] = test: Neuroprotective activity against amyloid beta (1 to 42)-induced neurodegeneration in human SH-SY5Y cells assessed as increase in cell viability at 1 uM preincubated for 4 hrs followed by amyloid beta (1 to 42) addition after 48 hrs by micrograph method; assay type: functional, cell-based
Outline: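 SH-SY5Y cells pretreated with compound (1 μM), then exposed to Aβ1-42 (10 μM) for 48 h. Cell morphology and clumping assessed by light micrographs against vehicle and Aβ-alone cells.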

SH-SY5Y [8] = test: Inhibition of RSL3-induced lipid peroxidation in human SH-SY5Y cells at 10 uM incubated for 24 hrs by BODIPY-C11'581/591 probe-based flow cytometric analysis; assay type: functional, cell-based
Outline: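 SH-SY5Y seeded 2×10^4/well and adhered 24 h, then given compound plus RSL3 (500 nM) for 24 h. Stained with BODIPY-C11 581/591 (1 μM) for 30 min at 37 °C in the dark. Flow cytometry at ex 488, em 525±25 nm, 10,000 events. Controls: untreated (negative), DEM 1 mM, and RSL3 alone.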

HEK293 [9] = test: Inhibition of erastin-induced ferroptosis in HEK293 cells preincubated for 4 hrs followed by erastin stimulation and measured at next day by MTS assay; assay type: functional, cell-based, Homo sapiens
Outline: (§2)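 HEK-293 cells grown in DMEM with 10 % FBS, 1 % pen/strep and 1 mM sodium pyruvate, 37 °C, 5 % CO2. Seeded 5000/well for 24 h. Compounds at a range of concentrations added 4 h before ferroptosis induction with (1S,3R)-RSL3 (500 nM) or erastin (10 μM). MTS viability read 24 h after induction, normalized to vehicle. IC50 taken as the mean of ≥3 experiments.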

HEK293 [10] = test: Inhibition of (1S,3R)-RSL3-induced ferroptosis in HEK293 cells preincubated for 4 hrs followed by (1S,3R)-RSL3 stimulation and measured at next day by MTS assay; settings: Homo sapiens
SH-SY5Y [11] = test: Inhibition of amyloid beta (1 to 42)-induced lipid peroxidation in human SH-SY5Y cells at 10 uM incubated for 48 hrs by BODIPY-C11'581/591 probe-based flow cytometric analysis; assay type: functional, cell-based
Outline: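 SH-SY5Y seeded 2×10^4/well and adhered 24 h, then given compound with Aβ1-42 for 48 h. Stained with BODIPY-C11 581/591 (1 μM) for 30 min at 37 °C in the dark. Flow cytometry at ex 488, em 525±25 nm, 10,000 events. Untreated, DEM (1 mM) and Aβ-alone controls.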

HEK293 [12] = test: Inhibition of (1S,3R)-RSL3-induced ferroptosis in HEK293 cells preincubated for 4 hrs followed by erastin stimulation and measured at next day by MTS assay; assay type: functional, cell-based, Homo sapiens; outline: as §2
[13] = Homo sapiens, HEK293, read-out: IC50

Amyloid-beta precursor protein (Homo sapiens), sequence (P05067 whole entry, the tested form may be a part): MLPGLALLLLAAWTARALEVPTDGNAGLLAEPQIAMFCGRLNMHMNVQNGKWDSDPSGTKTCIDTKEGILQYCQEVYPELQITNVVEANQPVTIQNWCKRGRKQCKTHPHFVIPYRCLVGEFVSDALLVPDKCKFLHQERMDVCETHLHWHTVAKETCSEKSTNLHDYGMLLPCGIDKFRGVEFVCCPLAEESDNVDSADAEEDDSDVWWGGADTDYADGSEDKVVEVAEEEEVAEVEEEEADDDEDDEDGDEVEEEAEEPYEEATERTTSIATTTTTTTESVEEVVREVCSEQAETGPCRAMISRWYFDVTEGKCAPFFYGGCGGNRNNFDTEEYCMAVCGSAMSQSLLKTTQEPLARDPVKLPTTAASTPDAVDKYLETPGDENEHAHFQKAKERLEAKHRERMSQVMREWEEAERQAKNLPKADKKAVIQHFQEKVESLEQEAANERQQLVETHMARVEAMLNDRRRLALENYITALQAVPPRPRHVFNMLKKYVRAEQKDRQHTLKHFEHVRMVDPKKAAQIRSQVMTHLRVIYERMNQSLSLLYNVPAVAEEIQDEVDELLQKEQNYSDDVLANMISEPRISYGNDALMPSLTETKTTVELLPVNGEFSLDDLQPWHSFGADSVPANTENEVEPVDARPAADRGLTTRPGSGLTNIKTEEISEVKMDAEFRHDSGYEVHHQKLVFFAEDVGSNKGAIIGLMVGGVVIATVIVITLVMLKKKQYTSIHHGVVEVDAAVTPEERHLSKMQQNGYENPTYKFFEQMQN

## COCOc1ccc(C(=O)/C=C/c2cccc(C)c2)c(O)c1OCOC
[1]
  inhibition: 16.4%
SH-SY5Y [2]
  viability at 10 µM: 72 to 84.9%
SH-SY5Y [3]
  Activity: Non-Toxic

## COc1ccc(/C=C/C(=O)c2cc(O)cc(O)c2)cc1
[1]
  inhibition: 19%
SH-SY5Y [2]
  Activity: Active
SH-SY5Y [3]
  Activity: Non-Toxic

## COc1cc(/C=C/C(=O)CC(=O)/C=C/c2ccc(O)c(OC)c2)ccc1O [CURCUMIN]
SH-SY5Y [2]
  viability at 10 µM: 76%

## Cc1cccc(/C=C/C(=O)c2cccc(O)c2)c1
[1]
  inhibition: inactive
[4]
  viability at 24 h, up to 40 µM: 73.6 to 77.4%

## COc1ccc(/C=C/C(=O)c2cccc(O)c2)cc1OC
[1]
  inhibition: inactive
SH-SY5Y [3]
  Activity: Non-Toxic

## O=C(/C=C/c1cccc(Cl)c1)c1ccc(O)c(O)c1O
[1]
  inhibition: 70.3 to 76.3%
SH-SY5Y [2]
  viability at 10 µM: 96.5 to 106%
SH-SY5Y [5]
  viability at 1 µM: 70.8 to 77.5%
SH-SY5Y [6]
  viability at 0.5 µM: 66.7 to 73.8%
SH-SY5Y [7]
  Activity: Active
SH-SY5Y [3]
  Activity: Non-Toxic
SH-SY5Y [8]
  inhibition: Active
HEK293 [9]; [13]
  IC50: 3150 nM
HEK293 [10]
  IC50: 860 nM

## Cc1cccc(/C=C/C(=O)c2ccc(O)c(O)c2O)c1
[1]
  inhibition: 70.3 to 76.3%
SH-SY5Y [2]
  viability at 10 µM: 96.5 to 106%
SH-SY5Y [5]
  viability at 1 µM: 70.8 to 77.5%
SH-SY5Y [6]
  viability at 0.5 µM: 66.7 to 73.8%
SH-SY5Y [7]
  Activity: Active
SH-SY5Y [3]
  Activity: Non-Toxic
SH-SY5Y [11]
  inhibition: Active
HEK293 [9]; [13]
  IC50: 3810 nM
HEK293 [10]
  IC50: 450 nM

## COCOc1ccc(C(=O)/C=C/c2ccc(OC)cc2)c(O)c1OCOC
[1]
  inhibition: 16.4%
SH-SY5Y [2]
  viability at 10 µM: 72 to 84.9%
SH-SY5Y [3]
  Activity: Non-Toxic

## Cc1cccc(/C=C/C(=O)c2cc(O)cc(O)c2)c1
[1]
  inhibition: 27.2%
SH-SY5Y [2]
  Activity: Active
SH-SY5Y [3]
  Activity: Non-Toxic

## COc1ccc(/C=C/C(=O)c2ccc(O)c(O)c2O)cc1
[1]
  inhibition: 70.3 to 76.3%
SH-SY5Y [2]
  viability at 10 µM: 96.5 to 106%
SH-SY5Y [5]
  viability at 1 µM: 70.8 to 77.5%
SH-SY5Y [6]
  viability at 0.5 µM: 66.7 to 73.8%
SH-SY5Y [7]
  Activity: Active
SH-SY5Y [3]
  Activity: Non-Toxic
SH-SY5Y [8]
  inhibition: Active
HEK293 [9]; [13]
  IC50: 3880 nM
HEK293 [10]
  IC50: 1770 nM

## O=C(O[C@@H]1Cc2c(O)cc(O)cc2O[C@@H]1c1cc(O)c(O)c(O)c1)c1cc(O)c(O)c(O)c1 [EPIGALOCATECHIN GALLATE]
[1]
  inhibition: 52.9%
SH-SY5Y [2]
  viability at 10 µM: 92.5%
SH-SY5Y [5]
  viability at 1 µM: 63%
SH-SY5Y [6]
  viability at 0.5 µM: 60.1%
HEK293 [9]; hek293
  IC50: Not Active
HEK293 [12]
  IC50: Not Active

## COCOc1ccc(C(=O)/C=C/c2cccc(Cl)c2)c(O)c1OCOC
[1]
  inhibition: 16.4%
SH-SY5Y [2]
  viability at 10 µM: 72 to 84.9%
SH-SY5Y [3]
  Activity: Non-Toxic
